# Compound activity (PubChem BioAssay)
# The list is not random: actives were taken first. Their share in the collection is about 2.9%.
# CRFBP-R2 block: CRF-BP/CRF-R2 complex antagonism. inhibition, % at 11.8 µM. AID 588475. HEK293 CRF-R2/CRF-BP, CRF-induced calcium fluorescence. 350,000 compounds, 0.59% hits;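 active = inhibition of the ligand-induced calcium signal above about 50% at the single tested concentration, limit read from the data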
# DDE Tn7 FP inh: disrupts Tn7 cyclic peptide binding to fibrin D-Dimer-E complex. P02675. FP displacement of FITC-Tn7 peptide from fibrin DD(E); 0% = median of compound wells per plate. inhibition, % at 8.3 µM. 370,000 compounds, 0.13% hits. AID 720508;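 active = inhibition above the mean of compounds falling within the control limits plus 3 SD of them, cut at about 14% in these data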;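 note: 0% = plate median of compound wells and 100% = 10 µM Aha-Tn7 peptide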
#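 Measure: % inhibition scaled between sample-field median and high-control FP; Test system: human fibrin DD(E); Quantity: 2 µM final DD(E) protein; Doses: one dose, 8.3 µM nominal; Schedule: compound with protein 10 min, then 3 h after probe, room temperature; Detection: fluorescence polarization; Medium: Tris buffer with calcium and detergent, pH 7.8.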
# CendR NRP1 mod: modulators of CendR peptide binding to human neuropilin-1; O14786; FAM-RPARPAR peptide binding to NRP-1, fluorescence polarization; 360,000 compounds, 0.85% hits; inhibition, % at 25 µM;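 active = inhibition or corrected inhibition above about 18%, plus a signal ratio from 0.5 to 1.5, limit read from the data, passing the limit was not always enough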
# Target sequence (O14786 whole entry, looked up): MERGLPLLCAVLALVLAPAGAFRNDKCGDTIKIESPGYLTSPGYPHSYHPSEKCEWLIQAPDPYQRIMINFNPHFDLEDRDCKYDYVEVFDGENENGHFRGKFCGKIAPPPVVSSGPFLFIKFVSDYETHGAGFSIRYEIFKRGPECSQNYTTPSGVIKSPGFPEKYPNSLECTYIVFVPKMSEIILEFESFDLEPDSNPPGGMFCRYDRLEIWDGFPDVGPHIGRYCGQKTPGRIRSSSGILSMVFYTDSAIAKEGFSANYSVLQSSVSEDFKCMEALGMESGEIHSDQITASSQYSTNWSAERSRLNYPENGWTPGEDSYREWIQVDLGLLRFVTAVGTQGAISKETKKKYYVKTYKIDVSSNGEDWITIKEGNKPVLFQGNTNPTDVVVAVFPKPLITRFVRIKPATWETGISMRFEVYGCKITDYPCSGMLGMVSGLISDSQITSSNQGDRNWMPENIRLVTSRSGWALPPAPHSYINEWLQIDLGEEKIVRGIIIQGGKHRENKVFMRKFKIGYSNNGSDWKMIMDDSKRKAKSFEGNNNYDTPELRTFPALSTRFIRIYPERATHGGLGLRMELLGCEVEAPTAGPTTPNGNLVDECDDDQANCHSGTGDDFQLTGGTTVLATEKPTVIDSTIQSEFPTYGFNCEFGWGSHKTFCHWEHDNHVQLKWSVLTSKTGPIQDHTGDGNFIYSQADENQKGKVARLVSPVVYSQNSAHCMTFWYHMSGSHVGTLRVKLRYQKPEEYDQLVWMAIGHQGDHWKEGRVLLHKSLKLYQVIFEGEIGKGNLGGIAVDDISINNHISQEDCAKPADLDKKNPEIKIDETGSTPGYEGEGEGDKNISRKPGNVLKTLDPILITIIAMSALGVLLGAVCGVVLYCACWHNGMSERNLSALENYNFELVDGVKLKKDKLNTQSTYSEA
# proKLK7 act: proKLK7 (human) activation, primary screen. purified proKLK7, EDANS-DABCYL substrate fluorescence; 100% is mature enzyme control, 0% vehicle. 370,000 compounds, 0.9% hits. activation, % at 7 µM. P49862;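 active = activation above the mean of all tested compounds plus 3 SD, computed per campaign excluding outliers beyond control limits, cut at about 13% in these data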
# DDE Tn6 FP inh: DD(E)-Tn6 binding inhibition, primary FP screen. P02675. Fibrin DD(E) TRITC-Tn6 fluorescence polarization displacement. inhibition, % at 8.3 µM. 370,000 compounds, 0.21% hits. AID 720509;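 active = inhibition above a per-campaign cutoff: mean of compounds within control limits plus 3 SD, cut at about 15% in these data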;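 note: 0% = median of all compound wells on the plate and 100% = blocking peptide control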
# CRFBP-R2 agonist: CRF-BP/CRF-R2 complex agonism | AID 588473 | activation, % at 13.2 µM | HEK293 CRF-R2/CRF-BP, calcium dye fluorescence (FLIPR); percent of saturating CRF peptide response | 350,000 compounds, 0.46% hits;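 active = activation of at least 50%, plus an integration ratio under a set limit after plate pattern correction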;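 note: plate controls were neutral control wells without compound for no effect and CRF at EC100 for full effect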
# proKLK7 act conf: confirmation of human kallikrein-7 zymogen activators | activation, % at 7 µM | 3,200 compounds, 68% hits | purified proKLK7, EDANS-DABCYL substrate fluorescence; scaled: vehicle 0, mature enzyme 100 | shares compounds with proKLK7 act;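 active = activation, as change over the incubation, above the mean of all tested compounds plus 3 SD, cut at about 13% in these data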
# EDANS-DABCYL int: counter-screen for kallikrein-7 activators: EDANS-DABCYL optical interference. shares compounds with proKLK7 act. EDANS-DABCYL substrate fluorescence interference, no enzyme, 4 h; solvent 0%, active enzyme control 100%. activation, % at 7 µM. 3,200 compounds, 80% hits. AID 686952;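 active = activation above the all-compound mean plus 3 SD, ignoring values outside control-based bounds, cut at about 4.8% in these data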;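 note: value is the 4 h activation minus the activation read at time zero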
# Numbers without * were called inactive; / = not tested or not shown; ! = not active in a repeat.
SMILES,CRFBP-R2 block,DDE Tn7 FP inh,CendR NRP1 mod,proKLK7 act,DDE Tn6 FP inh,CRFBP-R2 agonist,proKLK7 act conf,EDANS-DABCYL int
CC[C@H](C)/C=C(C)/C=C/c1cc2c(cn1)C(=O)[C@@](C)(OC(C)=O)C(O)=C2Cl,/,-2,-8,86*,0,/,108*,123*
O=C1CC(c2ccccc2)c2cc(O)ccc2O1 (stereo not drawn),-6,-4,4,1,9,-1,/,/
O=C(Nc1ccc(NC(=O)C2CC2)nc1)c1ccccn1,38,-5,-7,0,3,-1,/,/
COc1ccc2cc3cc(C(=O)NCCCN4CCOCC4)oc3nc2c1,-3,-1,-7,49*,5,-1,64*,69*
COc1cc2oc3cc(C)oc(=O)c3c2cc1OC,21,8,3,35*,-4,-2,60*,73*
O=C(Nc1nc2ncccn2c1-c1ccc(F)c(F)c1)C1CC1,/,-1,/,18*,0,/,20*,24*
N=c1c2c(ccn1CCCCc1ccccc1)Oc1ccc3ccccc3c1C2c1ccccc1 (stereo not drawn),/,0,/,/,-7,/,/,/
CC1(C)CC(=O)C2=C(C1)N(CCN1CCOCC1)C1=C(C(=O)CC(C)(C)C1)C2c1cccc(Cl)c1,5,-8,1,26*,6,0,2,8.1*
Cc1ccccc1C=Nc1ccccc1C(N)=O,-57,-10,-4,18*,8,0,28*,29*
O=C(c1nc2n(n1)C(c1ccc(Cl)cc1)C=C(c1ccccc1)N2)N1CCOCC1 (stereo not drawn),-7,2,19,54*,-6,97*,-37,-34
C#CCN1CC(N(C)CCOC(=O)c2ccc(F)cc2)CS1(=O)=O (stereo not drawn),/,-11,/,0,-3,/,/,/
O=C1OC2(c3ccccc31)c1ccccc1-c1ccccc12,12,11,-9,0,4,-1,/,/
O=C1CCC(=O)N1c1nc2n(n1)C(c1ccccc1)C=C(c1ccc(Br)cc1)N2 (stereo not drawn),-8,12,14,30*,4,9,64*,47*
Cc1nc(-c2ccc3c(c2)OCCCO3)cs1,5,-3,7,0,3,1,/,/
O=C(CCc1nc(-c2ccccc2F)no1)NCCc1ccc(F)cc1,/,9,/,0,6,/,/,/
Cc1cc(Nc2cc(Cl)cc(Cl)c2)cc(=O)n1-c1cc(Cl)cc(Cl)c1,/,2,/,0,-4,/,/,/
COC(=O)c1cc(=O)c2cccc(OC)c2[nH]1,0,1,5,196*,-10,-2,77*,77*
CCOc1ccccc1C1CC(=O)Nc2cc(OC)c(OC)cc21 (stereo not drawn),-9,2,7,0,0,-1,/,/
CCCCCNc1nc(NCCCO)c(C#N)c2c1CN(C)CC2,-12,2,-5,20*,9,20,17*,23*
CCOc1ccc(-n2c(SCC(=O)Nc3ccc4cn[nH]c4c3)nnc2-c2ccncc2)cc1,/,-8,/,0,2,/,/,/
Brc1ccc2nc(-c3c[nH]c4ccccc34)cn2c1,-14,4,-99,-1,-5,2,/,/
CC1=Nc2ccc(C)cc2/C1=C/c1c(N)n2oc(C)cc2nc1=O,-5,4,-74,48*!,-1,4,25*,35*
COc1ccc(CN2CCC(C(N)=O)CC2)cc1OCc1ccccc1,10,5,-3,0,-9,-2,/,/
CCc1cc2c(=O)c(-c3nc4ccccc4n3C)coc2c(CN2CCOCC2)c1O,-17,0,0,2,-3,-3,/,/
CCCCNc1nc(-c2ccccc2)c(C(=O)OCC)cc1C#N,0,-9,3,0,6,1,/,/
SMILES,CRFBP-R2 block,DDE Tn7 FP inh,CendR NRP1 mod,proKLK7 act,DDE Tn6 FP inh,CRFBP-R2 agonist,proKLK7 act conf,EDANS-DABCYL int
Cc1ccc(C(=O)NNC(=O)CSc2nnc(C3CC3)n2C)cc1,-5,-9,-2,-1,1,5,/,/
COc1ccccc1N1C(=O)S/C(=C\c2cc(C)n(C)c2C)C1=O,11,0,-84,24*,6,0,32*,80*
O=C(OCc1cn(Cc2ccccc2F)nn1)N1CCCC1,/,1,/,1,1,/,/,/
Cc1c(O)ccc2c(CN3CCN(Cc4ccccc4)CC3)cc(=O)oc12,-7,7,-2,46*,-4,-2,78*,75*
O=c1cc(C(F)(F)F)c2sc(N3CCCCC3)nc2[nH]1,1,-1,-1,38*,0,1,2,10*
Cc1c(CCC(=O)NC2CC2)c(=O)oc2cc(O)ccc12,2,-11,4,86*,-12,-2,62*,73*
CC(C)C(=O)N1CCC(Oc2cccnc2)CC1,/,-3,/,0,-6,/,/,/
COc1ccc(OC)c(-c2nnc(SCC(=O)N3CCCC3)o2)c1,-5,0,4,1,-7,1,/,/
CCCCN1C[C@@H](COCc2ccccc2)Oc2cccc(F)c2S1(=O)=O,/,-2,/,0,-1,/,/,/
N=c1oc2ccc3ccccc3c2cc1-c1nnc2n1CCCCC2,1,-1,9,63*,9,-1,72*,72*
C[C@@H]1COc2cc(N3CCSCC3)ccc2S(=O)(=O)N1C,/,-3,/,0,-5,/,/,/
COc1cc2c(cc1OC)C(COc1ccc([N+](=O)[O-])cc1)NCC2 (stereo not drawn),-7,-6,3,14*,2,0,0,-1
NC(=O)Cn1cc(/C=N/NC(=O)c2ccc(Cn3cc(Cl)cn3)o2)c(-c2ccccc2)n1,34,3,-1,20*,-3,0,2,1
COc1ccc(C(=O)OCCN(C)C2CN(Cc3cn(Cc4cccc(F)c4)nn3)S(=O)(=O)C2)cc1OC (stereo not drawn),/,1,/,0,6,/,/,/
Cc1cc(F)ccc1S(=O)(=O)Nc1nc2ccccc2nc1Cl,21,3,-8,0,3,-1,/,/
COc1ccc(NC(=S)NNC(=O)c2cccs2)cc1,-10,3,8,21*,2,-2,8,8.5*
